Results published in EPA's CvTdb concentration-time database.
Values joined by “and” are separate entries in the source; they are usually repeats but may differ in a detail not shown here. Identical values can stand only once.

Experiments:
rat [1] = assay: concentration in blood after dosing; settings: dosed: isoflurane, 50000 ppm, dermal, duration: 4 hr, male, F344
rat [2] = assay: concentration in blood after dosing; settings: male
rat [3] = assay: concentration in blood after dosing; settings: dosed: isoflurane, 50000 ppm, dermal, duration: 4 hr, male, F344; remark: listed apart in the source
rat [4] = assay: concentration in blood after dosing; settings: dosed: isoflurane, 50000 ppm, dermal, duration: 4 hr, male, F344; remark: listed apart in the source
rat [5] = assay: concentration in blood after dosing; settings: dosed: isoflurane, 50000 ppm, dermal, duration: 4 hr, male, F344; remark: listed apart in the source
rat [6] = assay: concentration in blood after dosing; settings: dosed: isoflurane, 50000 ppm, dermal, duration: 4 hr, male, F344; remark: listed apart in the source
rat [7] = assay: concentration in blood after dosing; settings: dosed: halothane, 50000 ppm, dermal, duration: 4 hr, male, F344
rat [8] = assay: concentration in blood after dosing; settings: dosed: halothane, 50000 ppm, dermal, duration: 4 hr, male, F344; remark: listed apart in the source
rat [9] = assay: concentration in blood after dosing; settings: dosed: halothane, 50000 ppm, dermal, duration: 4 hr, male, F344; remark: listed apart in the source
human [10] = assay: concentration in blood after dosing; settings: dosed: 1,2,4-trimethylbenzene, inhalation, duration: 2 hr
Outline: (§1)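 Data points giving concentration or amount against time came from published in vivo toxicokinetic studies and from two structured collections. PubMed searching, classifier screening and manual review located the studies. Most points were digitised from plot screenshots using WebPlotDigitizer, the rest were copied from tables, and all keep their reported units.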

human [11] = assay: concentration in blood after dosing; negative times count back from the end of exposure; settings: dosed: 1,2,4-trimethylbenzene, inhalation, duration: 2 hr
Outline: as §1

FC(F)OC(Cl)C(F)(F)F (stereo unspecified) [isoflurane]
concentration in blood [ng/mL]
Settings	rat [1]	rat [3]	rat [4]	rat [5]	rat [6]
0.5 h	510	1120	19.6	–	418
1 h	699	2500	–	–	1010
2 h	1610	3610	1730	1120	–
3 h	1720	3220	2030	1520	1610
4 h	915	2520	824	1210	516

rat [2], dosed: isoflurane, 50000 ppm, dermal, duration: 4 hr, F344
Settings	concentration in blood
0.5 h	614 ng/mL
1 h	810 ng/mL and 1520 ng/mL
2 h	1610 ng/mL and 1420 ng/mL
3 h	1520 ng/mL
4 h	706 ng/mL

FC(F)(F)C(Cl)Br (stereo unspecified) [halothane]
concentration in blood [ng/mL]
Settings	0.5 h	1 h	2 h	3 h	4 h
rat [7]	1420	2310	2600	3360	2720
rat [8]	1300	–	3220	3020	2520
rat [9]	3130	4930	5210	5410	7710

rat [2], dosed: halothane, 50000 ppm, dermal, duration: 4 hr, F344
Settings	concentration in blood [ng/mL]
0.5 h	623
1 h	2040
2 h	2110
3 h	2720
4 h	2190

Cc1ccc(C)c(C)c1 [1,2,4-trimethylbenzene]
concentration in blood [nM]
Settings	human [10]	human [11]
0.1241 h, 2 ppm	–	249
0.1793 h, 25 ppm	970	3640
0.2345 h, 2 ppm	67.7	237
0.2621 h, 25 ppm	–	3110
0.5655 h, 2 ppm	52.6	164
0.5655 h, 25 ppm	–	2420
0.5931 h, 25 ppm	459	–
0.9793 h, 2 ppm	–	87.2
1.062 h, 25 ppm	–	1610
1.476 h, 2 ppm	–	95.1
1.503 h, 25 ppm	658	–
1.531 h, 25 ppm	–	1360
1.972 h, 25 ppm	–	989
2.524 h, 2 ppm	–	75.3
2.524 h, 25 ppm	–	863
2.579 h, 25 ppm	404	–
2.966 h, 2 ppm	–	51.5
3.186 h, 25 ppm	–	790
3.517 h, 25 ppm	–	683
3.572 h, 25 ppm	314	–
3.959 h, 25 ppm	–	614
11.99 h, 25 ppm	–	171
21.97 h, 25 ppm	–	134
248 s, 2 ppm	–	288
248 s, 25 ppm	–	4170

concentration in blood [nM], human [11], during exposure
Settings	2 ppm	25 ppm
-248 s	–	7990
-50 s	552	–
-1.917 h	–	2540
-1.89 h	147	–
-1.752 h	–	3540
-1.724 h	231	–
-1.476 h	291	4460
-1.255 h	–	6030
-1.228 h	327	–
-1.007 h	–	6090
-0.9793 h	409	–
-0.7862 h	–	6910
-0.731 h	433	–
-0.4828 h	516	–
-0.4552 h	–	7540
-0.2897 h	–	7180
-0.2345 h	506	–

CCCCCCCC [octane]
concentration in blood, rat [2], dosed: octane, inhalation, duration: 2 hr, Fischer-344
Settings	0.1291 h	0.3815 h	0.705 h	171 s	183 s
1000 ppm	3810 ng/mL and 4510 ng/mL	1730 ng/mL and 2020 ng/mL	777 ng/mL and 960 ng/mL	5730 ng/mL and 7180 ng/mL	–
5000 ppm	–	–	–	–	30200 ng/mL and 25900 ng/mL and 22800 ng/mL
